Measurements: ChEMBL document CHEMBL4699441, “Identification and Preclinical Evaluation of the Bicyclic Pyrimidine γ-Secretase Modulator BMS-932481” (ACS Med Chem Lett, 2019)
Values after ≈ are worked out from the molar mass of the structure shown. Active and inactive are the calls of the source. No cut-off for these calls is given here.

Tests used:
[1] = Efflux ratio of permeability in human Caco2 cells; format: ADME, cell-based; conditions: caco-2
[2] = Octanol/water partition coefficient, logD of the compound at pH 7.4 by shake flask method; format: physicochemical
Cytochrome P450 2D6 = Cytochrome P450 2D6 (Homo sapiens, UniProt P10635); assay: Inhibition of CYP2D6 in human liver microsomes; format: ADME
Cytochrome P450 3A4 [3] = biological target: T1, Cytochrome P450 3A4 (Homo sapiens, UniProt P08684); assay: Inhibition of CYP3A4 in human liver microsomes measured after 30 mins; format: ADME
[4] = AUC in Beagle dog at 300 mg/kg, po measured up to 24 hrs by LC-MS/MS analysis; format: ADME, organism-based, Canis lupus familiaris; parameters: route oral, dose 300 mg/kg, time >=24; conditions: in vivo
How it was run: (§1)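 Dogs given an acute single oral dose of 300 mg/kg; plasma Cmax and AUC measured alongside bilirubin and other clinical pathology assessments.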

[5] = Cmax in Beagle dog at 300 mg/kg, po measured up to 24 hrs by LC-MS/MS analysis; format: ADME, organism-based, Canis lupus familiaris; parameters: route oral, dose 300 mg/kg, time >=24; conditions: in vivo; how it was run: as §1
[6] = Inhibition of total amyloid beta secretion in human H4 cells overexpressing APP at 50 uM; format: cell-based
[7] = biological target: T2, UDP-glucuronosyltransferase 1A1 (Homo sapiens, UniProt P22309); assay: Inhibition of human UGT1A1; format: ADME
T2 sequence (P22309 whole entry): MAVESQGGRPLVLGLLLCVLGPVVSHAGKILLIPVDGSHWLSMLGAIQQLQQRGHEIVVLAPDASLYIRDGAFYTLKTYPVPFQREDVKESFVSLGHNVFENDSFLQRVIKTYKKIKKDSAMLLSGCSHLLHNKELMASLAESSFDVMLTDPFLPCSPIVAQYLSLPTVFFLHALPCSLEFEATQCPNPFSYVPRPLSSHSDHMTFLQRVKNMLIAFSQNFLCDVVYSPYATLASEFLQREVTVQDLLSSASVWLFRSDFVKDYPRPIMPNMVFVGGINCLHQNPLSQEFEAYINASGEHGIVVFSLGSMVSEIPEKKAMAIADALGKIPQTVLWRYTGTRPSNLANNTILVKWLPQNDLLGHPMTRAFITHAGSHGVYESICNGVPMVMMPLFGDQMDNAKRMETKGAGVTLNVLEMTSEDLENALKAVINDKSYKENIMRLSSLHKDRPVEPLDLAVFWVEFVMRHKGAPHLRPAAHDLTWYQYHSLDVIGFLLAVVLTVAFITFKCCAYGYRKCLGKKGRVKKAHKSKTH

Cytochrome P450 3A4 [8] = biological target: T1, Cytochrome P450 3A4; assay: Time dependent inhibition of CYP3A4 in human liver microsomes assessed as inhibition constant; format: ADME
[9] = Toxicity in Beagle dog assessed as changes in bilirubin level at 300 mg/kg, po; format: organism-based, Canis lupus familiaris; conditions: in vivo
How it was run: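 Dogs given a single acute oral dose of 300 mg/kg; bilirubin and other clinical pathology assessed; Cmax and AUC measured.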

[10] = Toxicity in rat assessed as change in bilirubin secretion at 10 to 100 mg/kg, po administered for 2 week; format: organism-based; conditions: in vivo, 336 h, dose 10-100 mg/kg, time 2 weeks
[11] = Toxicity in rat assessed as change in notch related goblet cell metaplasia in the duodenum at 100 mg/kg, po administered for 2 week; format: organism-based; conditions: in vivo, 336 h, time 2 weeks
Cytochrome P450 3A4 [12] = biological target: T1, Cytochrome P450 3A4; assay: Time dependent inhibition of CYP3A4 in human liver microsomes assessed as inactivation constant; format: ADME
[13] = Reduction in amyloid beta (1 to 42) secretion in brain in Harlan Sprague-Dawley rat at 10 mg/kg, po measured after 3 hrs relative to control; format: functional
How it was run: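 Sprague–Dawley rats dosed 10 mg/kg po; brain Aβ1-42 measured 3 h postdose; n = 5.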

[14] = Hemodynamic activity in unconscious telemeterized rabbit assessed as decrease in heart rate at >= 10 mg/kg; format: ADME, organism-based, Oryctolagus cuniculus; conditions: in vivo
Cytochrome P450 2C19 = Cytochrome P450 2C19 (Homo sapiens, UniProt P33261); assay: Inhibition of CYP2C19 in human liver microsomes; format: ADME
[15] = Half life in cynomolgus monkey at 1 mg/kg, iv measured up to 24 hrs by LC-MS/MS analysis; format: ADME, organism-based, Macaca fascicularis; conditions: in vivo
How it was run: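 Male Beagle dogs and male cynomolgus monkeys, 1 mg/kg by 5 min iv infusion in 9:1 PEG:EtOH, n=3.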

[16] = Aqueous solubility of the compound at pH 6.5; format: physicochemical; conditions: buffer
[17] = Fraction unbound in human plasma measured after 24 hrs by LC-MS/MS analysis; format: ADME, cell-free
[18] = Fraction unbound in mouse plasma measured after 24 hrs by LC-MS/MS analysis; format: ADME, cell-free
Brain = assay: Antialzheimer activity in rat brain assessed as reduction in amyloid beta (1 to 42) AUC at 10 mg/kg measured after 24 hrs relative to control; format: functional; parameters: scale not given: the % may be the effect or the level left
How it was run: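 Rats dosed orally; brain Aβ1-42 followed over 24 h, and the reduction in brain Aβ1-42 AUC integrated over 0–24 h was fitted to an indirect response PK/PD model.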

[19] = Hemodynamic activity in conscious telemeterized rat assessed as change in blood pressure at >= 10 mg/kg; format: ADME, organism-based; conditions: in vivo
H4 = assay: Inhibition of amyloid beta (1 to 42) secretion in human H4 cells overexpressing APP incubated for 24 hrs by MALDI-TOF mass spectrometric analysis; format: functional, cell-based
[20] = Volume of steady state distribution in Beagle dog at 1 mg/kg, iv measured up to 24 hrs by LC-MS/MS analysis; format: ADME, organism-based, Canis lupus familiaris; conditions: in vivo
How it was run: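 Male Beagle dog or male cynomolgus monkey; 1 mg/kg as 5 min iv infusion in 9:1 PEG:EtOH; n = 3; volume of distribution at steady state.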

[21] = Inhibition of amyloid beta (1 to 40) secretion in human H4 cells overexpressing APP incubated for overnight by HTRF analysis; format: functional, cell-based
[22] = biological target: Voltage-gated inwardly rectifying potassium channel KCNH2 (Homo sapiens, UniProt Q12809); assay: Inhibition of human ERG by patch clamp method
Cytochrome P450 2C9 = Cytochrome P450 2C9 (Homo sapiens, UniProt P11712); assay: Inhibition of CYP2C9 in human liver microsomes; format: ADME
[23] = Cardiotoxicity in unconscious telemeterized rabbit assessed as increase in QTcf time at 10 mg/kg; format: toxicity, organism-based, Oryctolagus cuniculus; conditions: in vivo
[24] = Toxicity in Beagle dog assessed as hyperbilirubinemia at 150 mg/kg, po administered for 1 month; format: organism-based, Canis lupus familiaris; conditions: in vivo, 730 h, time 1 months
How it was run: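 One-month oral toxicity study in dogs; high dose 150 mg/kg; bilirubin assessed.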

[25] = Toxicity in rat assessed as reduction in food consumption at 100 mg/kg, po administered for 2 week; format: organism-based; conditions: in vivo, 336 h, time 2 weeks
[26] = Induction of CYP3A4 mRNA expression in human hepatocytes at 1 uM relative to control; format: ADME, cell-based, Hepatocyte
[27] = Induction of CYP3A4 mRNA expression in human hepatocytes at 3.3 to 10 uM relative to control; format: ADME, cell-based, Hepatocyte; conditions: dose 3.3-10 µM
[28] = Metabolic stability in cynomolgus monkey assessed as half life incubated for 24 hrs by LC-MS/MS analysis; format: ADME, Macaca fascicularis
[29] = Plasma exposure (AUC) in rat at 3 mg/kg measured after 24 hrs
[30] = Oral bioavailability in Sprague-Dawley rat at 2 mg/kg dosed as nano suspension measured up to 24 hrs by LC-MS/MS analysis; format: ADME, organism-based; conditions: in vivo
How it was run: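 Oral dosing as a nanosuspension in Sprague–Dawley rat, male Beagle dog and male cynomolgus monkey; dogs pretreated with pentagastrin.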

T1 sequence (P08684 whole entry): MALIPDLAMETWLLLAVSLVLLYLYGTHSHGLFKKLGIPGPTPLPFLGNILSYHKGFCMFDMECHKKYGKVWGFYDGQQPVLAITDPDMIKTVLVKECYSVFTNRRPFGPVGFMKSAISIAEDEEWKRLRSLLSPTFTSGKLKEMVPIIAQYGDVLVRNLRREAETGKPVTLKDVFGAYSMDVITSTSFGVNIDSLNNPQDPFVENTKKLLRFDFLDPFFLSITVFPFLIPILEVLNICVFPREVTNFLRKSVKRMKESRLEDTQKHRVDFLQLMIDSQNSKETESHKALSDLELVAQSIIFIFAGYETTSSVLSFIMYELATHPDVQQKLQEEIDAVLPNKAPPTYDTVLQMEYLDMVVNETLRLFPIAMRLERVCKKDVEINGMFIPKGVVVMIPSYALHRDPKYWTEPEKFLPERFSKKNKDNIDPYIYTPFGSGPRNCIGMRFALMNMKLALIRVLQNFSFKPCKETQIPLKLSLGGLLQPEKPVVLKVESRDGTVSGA
Chain of Cytochrome P450 2C19 (P33261 whole entry): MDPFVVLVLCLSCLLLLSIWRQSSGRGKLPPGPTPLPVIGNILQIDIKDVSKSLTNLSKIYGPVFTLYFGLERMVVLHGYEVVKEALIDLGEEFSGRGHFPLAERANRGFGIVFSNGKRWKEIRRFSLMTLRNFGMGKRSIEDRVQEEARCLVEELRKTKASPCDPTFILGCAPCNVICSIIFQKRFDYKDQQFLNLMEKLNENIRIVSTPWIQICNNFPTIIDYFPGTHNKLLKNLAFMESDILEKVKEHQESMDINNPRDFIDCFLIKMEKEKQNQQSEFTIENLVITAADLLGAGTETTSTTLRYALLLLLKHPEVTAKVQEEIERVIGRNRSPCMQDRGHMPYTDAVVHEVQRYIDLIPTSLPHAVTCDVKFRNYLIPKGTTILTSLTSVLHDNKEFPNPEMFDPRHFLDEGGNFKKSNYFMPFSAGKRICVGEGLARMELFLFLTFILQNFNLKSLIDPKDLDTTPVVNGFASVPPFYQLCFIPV
Chain of Cytochrome P450 2C9 (P11712 whole entry): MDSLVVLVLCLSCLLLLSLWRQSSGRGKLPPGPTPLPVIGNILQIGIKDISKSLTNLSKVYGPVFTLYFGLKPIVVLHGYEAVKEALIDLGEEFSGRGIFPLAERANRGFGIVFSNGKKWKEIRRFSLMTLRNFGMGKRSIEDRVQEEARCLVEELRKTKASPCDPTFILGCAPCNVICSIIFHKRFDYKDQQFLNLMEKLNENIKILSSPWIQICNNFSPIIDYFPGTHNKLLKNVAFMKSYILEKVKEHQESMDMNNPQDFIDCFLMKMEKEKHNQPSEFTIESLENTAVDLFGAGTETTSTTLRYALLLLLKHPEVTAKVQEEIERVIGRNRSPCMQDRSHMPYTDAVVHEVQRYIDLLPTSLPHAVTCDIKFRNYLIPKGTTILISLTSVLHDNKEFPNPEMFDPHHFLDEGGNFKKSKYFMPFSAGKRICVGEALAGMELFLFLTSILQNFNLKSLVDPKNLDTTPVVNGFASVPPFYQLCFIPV
Chain of Voltage-gated inwardly rectifying potassium channel KCNH2 (Q12809 whole entry): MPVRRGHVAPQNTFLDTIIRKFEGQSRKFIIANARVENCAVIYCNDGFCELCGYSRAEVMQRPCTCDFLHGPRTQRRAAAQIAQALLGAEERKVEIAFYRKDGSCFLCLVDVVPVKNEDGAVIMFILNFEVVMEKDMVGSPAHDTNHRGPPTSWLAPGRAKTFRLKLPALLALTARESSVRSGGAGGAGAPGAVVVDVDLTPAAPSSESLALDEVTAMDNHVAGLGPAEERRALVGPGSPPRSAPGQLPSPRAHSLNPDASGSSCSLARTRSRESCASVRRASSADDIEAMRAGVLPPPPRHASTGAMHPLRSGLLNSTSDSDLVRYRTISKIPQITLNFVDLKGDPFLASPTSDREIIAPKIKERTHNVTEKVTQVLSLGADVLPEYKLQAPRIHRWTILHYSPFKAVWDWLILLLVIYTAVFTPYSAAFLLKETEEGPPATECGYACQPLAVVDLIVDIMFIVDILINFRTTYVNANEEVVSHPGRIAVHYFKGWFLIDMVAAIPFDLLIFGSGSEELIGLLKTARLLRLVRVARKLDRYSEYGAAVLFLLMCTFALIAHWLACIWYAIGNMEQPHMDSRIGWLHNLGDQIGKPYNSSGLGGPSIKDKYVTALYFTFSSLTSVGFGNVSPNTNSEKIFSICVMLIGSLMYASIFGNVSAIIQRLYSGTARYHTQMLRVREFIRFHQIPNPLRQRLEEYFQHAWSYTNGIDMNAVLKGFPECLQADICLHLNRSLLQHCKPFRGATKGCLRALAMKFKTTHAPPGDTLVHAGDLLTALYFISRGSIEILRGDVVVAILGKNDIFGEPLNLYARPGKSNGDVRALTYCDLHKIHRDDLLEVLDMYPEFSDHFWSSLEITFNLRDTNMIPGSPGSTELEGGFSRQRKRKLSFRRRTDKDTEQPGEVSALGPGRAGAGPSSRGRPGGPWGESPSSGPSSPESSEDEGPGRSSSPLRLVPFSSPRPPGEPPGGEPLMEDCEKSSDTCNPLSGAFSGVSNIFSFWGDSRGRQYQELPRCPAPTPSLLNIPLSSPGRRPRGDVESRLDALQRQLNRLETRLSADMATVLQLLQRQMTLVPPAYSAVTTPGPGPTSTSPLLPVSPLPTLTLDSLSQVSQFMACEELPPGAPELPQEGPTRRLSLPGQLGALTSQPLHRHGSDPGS
Chain of Cytochrome P450 2D6 (P10635 whole entry): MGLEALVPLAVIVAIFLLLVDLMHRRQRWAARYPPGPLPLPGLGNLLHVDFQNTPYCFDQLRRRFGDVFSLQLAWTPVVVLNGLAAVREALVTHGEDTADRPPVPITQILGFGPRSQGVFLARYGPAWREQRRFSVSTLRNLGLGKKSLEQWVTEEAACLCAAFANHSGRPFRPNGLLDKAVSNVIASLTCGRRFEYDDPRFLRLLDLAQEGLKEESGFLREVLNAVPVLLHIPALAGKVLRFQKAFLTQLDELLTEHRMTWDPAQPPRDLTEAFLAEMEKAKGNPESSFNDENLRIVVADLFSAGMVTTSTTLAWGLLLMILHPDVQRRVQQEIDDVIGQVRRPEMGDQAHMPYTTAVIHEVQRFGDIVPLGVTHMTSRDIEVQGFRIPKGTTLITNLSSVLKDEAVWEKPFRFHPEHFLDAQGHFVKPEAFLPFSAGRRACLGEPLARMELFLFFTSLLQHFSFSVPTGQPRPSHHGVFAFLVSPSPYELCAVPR

CNc1nc(Nc2ccc(-n3cnc(C)n3)c(OC)c2)nc2c1CC[C@H]2c1ccc(F)cc1
Ratio [1]: 0.8 | logD [2]: 4.34 | IC50 (Cytochrome P450 2D6): 18 µM | IC50 (Cytochrome P450 3A4 [3]): 0.2 µM | AUC [4]: 180 µM·h | Cmax [5]: 14 µM | inhibition at 50 µM [6]: 30% | IC50 [7]: 1.4 µM | Ki (Cytochrome P450 3A4 [8]): 83 µM | Activity [9]: Non-Toxic | Activity [10]: Non-Toxic | Activity [11]: Non-Toxic | Kinact (Cytochrome P450 3A4 [12]): 0.47 min⁻¹ | inhibition in vivo at 10 mg/kg [13]: 41% | Activity [14]: Non-Toxic | IC50 (Cytochrome P450 2C19): 8.3 µM | t1/2 [15]: 2.9 h | solubility [16]: 0.1 µg/mL (≈ 0.224 µM) | Fu [17]: 0.6% | Fu [18]: 0.7% | Activity (Brain): 66% | Activity [19]: Non-Toxic | inhibition (H4): Active | Vdss [20]: 6.1 L/kg | IC50 [21]: 0.025 µM | IC50 [22]: 1.2 µM | IC50 (Cytochrome P450 2C9): 7.4 µM | Time [23]: 3 ms | Activity [24]: Toxic | Activity [25]: Non-Toxic | Activity [26]: 16% | Activity [27]: 36% | t1/2 [28]: 0.183 h | AUC at 24 h [29]: 9.7 µM·h | F [30]: 98%
